We go through eleven molecules from ChEMBL document CHEMBL1126854, “A series of penicillin derived C2-symmetric inhibitors of HIV-1 proteinase: synthesis, mode of interaction, and structure-activity relationships” (J Med Chem, 1993).

In data set [1] the test system is Human immunodeficiency virus 1. As to the kind of experiment: Inhibitory effects on HIV-1 induced syncytium formation in C8166 cells. Format: functional, organism-based. Particulars: Human immunodeficiency virus 1, C8166. The gist of the method: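 C8166 cells were infected with HIV-1 RF at moi 1×10^-3 and plated at 10^5 cells/well. Compound in Me2SO was serially diluted in RPMI 1640 from 50 to 0.05 μg/mL. Cells were kept 3–4 days at 37 °C, 5% CO2, and checked daily for syncytia. Syncytia were scored against untreated infected controls, and EC50 was calculated as 50% reduction of cytopathic effect.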

For a further data set, the system named is MT4. In words: Inhibition of cytopathic effect of HIV-1 strain RF in MT-4 cell culture. Format: functional, cell-based. The settings on record: Homo sapiens. Summed up:
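MT-4 cells at 10^6 cells/mL in RPMI 1640 were infected with HIV-1 RF at moi 2×10^-3 (5×10^4 cells/well). Compound in Me2SO was diluted in 10-fold steps from 100 to 0.01 μg/mL. Cells were kept 7 days at 37 °C, 5% CO2, then given MTT for 60 min. Acidified 2-propanol was added and A540 read. EC50 for 50% inhibition of formazan conversion is the mean of duplicates; toxicity was assayed at the same concentrations.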
(In general: Cytopathic effects are the visible damage that an infection or toxin causes in cultured cells.)

Data set [2] concerns the target Human immunodeficiency virus type 1 protease (Human immunodeficiency virus 1, UniProt Q72874). As to the kind of experiment: Inhibitory activity against HIV-1 Protease. Summed up: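 Buffer: 20 mM MES pH 6.0, 2 M NaCl, 5 mM DTT, 2 mM EDTA. Compounds in 25% Me2SO over a concentration range. Incubated 60 min at 37 °C with shaking, then filtered; released radioactivity counted by scintillation. IC50 from duplicate means, standardized to a reference-compound control.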

A short description of data set [3]: Volume of distribution in Beagles dog at a dose of 1 mg/kg given intravenously. The settings on record: beagle, in vivo, iv, read-out: Distribution. In kind it is ADME, organism-based, Canis lupus familiaris. Further details: dose 1 mg/kg, route intravenous. The gist of the method: (§1)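 Single intravenous dose in a vehicle of ethanol (10–20%), polyethyleneglycol (10%) and saline. Doses were 5 mg/kg for CD rats (n = 2 per time point), 1 mg/kg for beagles (n = 2) and 5 mg/kg for cynomolgus monkeys (n = 2). Plasma t1/2, plasma clearance and steady-state volume of distribution were derived.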

A short description of data set [4]: Volume of distribution in Cynomolgus monkey at a dose of 5 mg/kg given intravenously. Format: ADME, organism-based, Macaca fascicularis. Further details: dose 5 mg/kg, route intravenous. Particulars: in vivo, iv, read-out: Distribution. The gist of the method:
as §1

Data set [5] can be described thus: Plasma clearance in Beagles dog at a dose of 1 mg/kg given intravenously. In kind it is ADME, organism-based, Canis lupus familiaris. On the set-up: dose 1 mg/kg, route intravenous. The settings on record: beagle, iv. Summed up:
as §1

Data set [6] in a line: Plasma clearance in CD rat at a dose of 5 mg/kg given intravenously. Format: ADME, organism-based. Further details: dose 5 mg/kg, route intravenous. Particulars: iv. The gist of the method: as §1
A short description of data set [7]: Plasma clearance in Cynomolgus monkey at a dose of 5 mg/kg given intravenously. In kind it is ADME, organism-based, Macaca fascicularis. Further details: dose 5 mg/kg, route intravenous. The settings on record: iv. The gist of the method: as §1
The nature of data set [8]: Half-life in Beagles dog at a dose of 1 mg/kg given intravenously. In kind it is ADME, organism-based, Canis lupus familiaris. On the set-up: dose 1 mg/kg, route intravenous. Particulars: beagle, in vivo, iv. The gist of the method: as §1
Data set [9] can be described thus: Half-life in CD rat at a dose of 5 mg/kg given intravenously. In kind it is ADME, organism-based. Further details: dose 5 mg/kg, route intravenous. Particulars: in vivo, iv. The gist of the method: as §1
Data set [10] can be described thus: Half-life in Cynomolgus monkey at a dose of 5 mg/kg given intravenously. Format: ADME, organism-based, Macaca fascicularis. On the set-up: dose 5 mg/kg, route intravenous. The settings on record: in vivo, iv. Summed up:
as §1

Data set [11] in a line: Volume of distribution in CD rat at a dose of 5 mg/kg given intravenously. In kind it is ADME, organism-based. Further details: dose 5 mg/kg, route intravenous. Particulars: in vivo, iv, read-out: Distribution. The gist of the method:
as §1

The structures appear in SMILES notation. Bounds are passed on as bounds.

As usually defined, the EC50 is the concentration giving half of the maximal effect. In general, IC50 refers to the concentration at which inhibition is half-maximal. In the case of `CCNC(=O)[C@@H](NC(=O)CCc1ccccc1)[C@@H]1N[C@@H](C(=O)NCCNC(=O)[C@@H]2N[C@@H]([C@H](NC(=O)CCc3ccccc3)C(=O)NCC)SC2(C)C)C(C)(C)S1`, the EC50 in data set [1] is 60 nM; in the data set on MT4, 3900 nM. Moreover, in [2], the 50% inhibitory concentration (IC50) came out at 2.4 nM.
Broadly, the clearance is the volume of plasma or blood freed of the substance per unit of time. The term half-life denotes the time needed for the level to fall by half in the phase considered. On to `CCNC(=O)[C@@H](NC(=O)Cc1ccccc1)[C@@H]1N[C@@H](C(=O)NCCNC(=O)[C@@H]2N[C@@H]([C@H](NC(=O)Cc3ccccc3)C(=O)NCC)SC2(C)C)C(C)(C)S1`, for which the Vd was found to be 50 L in [3], 17 L in [4] and 2.8 L in data set [11]. Further, the clearance in data set [5] was determined as 300 mL/min; in [6], 12 mL/min; in data set [7], 200 mL/min. Moreover, the results for the half-life in data set [8], in [9] and in data set [10] were 4 h, 5 h and 1.2 h, respectively. Moreover, the EC50 came out at 1100 nM in data set [1] and 5400 nM in the data set on MT4.
As for `CC1(C)S[C@H]([C@H](NC(=O)Cc2ccccc2)C(=O)N2CCCCC2)N[C@H]1C(=O)NCCNC(=O)[C@@H]1N[C@@H]([C@H](NC(=O)Cc2ccccc2)C(=O)N2CCCCC2)SC1(C)C`, the EC50 in data set [1] stood at 230 nM; with MT4 it was 1800 nM. In [2], this molecule registered a half-maximal inhibitory concentration (IC50) of 6.9 nM.
For `CCNC(=O)[C@@H](NS(=O)(=O)Cc1ccccc1)[C@@H]1N[C@@H](C(=O)NCCNC(=O)[C@@H]2N[C@@H]([C@H](NS(=O)(=O)Cc3ccccc3)C(=O)NCC)SC2(C)C)C(C)(C)S1` the same measures were 13000 nM, 32000 nM and 58 nM.
The like results for `CCNC(=O)[C@@H](NC(=O)Cc1cccs1)[C@@H]1N[C@@H](C(=O)NCCNC(=O)[C@@H]2N[C@@H]([C@H](NC(=O)Cc3cccs3)C(=O)NCC)SC2(C)C)C(C)(C)S1` were, in that order, 5200 nM, 27000 nM and 15 nM.
For `CCNC(=O)[C@@H](NC(=O)c1ccccc1-c1ccccc1)[C@@H]1N[C@@H](C(=O)NCCNC(=O)[C@@H]2N[C@@H]([C@H](NC(=O)c3ccccc3-c3ccccc3)C(=O)NCC)SC2(C)C)C(C)(C)S1`, the EC50 was 170 nM in [1] and 30 nM with MT4. In addition, the IC50 in data set [2] stood at 9.9 nM.
The like results for `CN(C)c1ccc(CNC(=O)[C@@H](NC(=O)Cc2ccccc2)[C@@H]2N[C@@H](C(=O)NCCNC(=O)[C@@H]3N[C@@H]([C@H](NC(=O)Cc4ccccc4)C(=O)NCc4ccc(N(C)C)cc4)SC3(C)C)C(C)(C)S2)cc1` were, in that order, 20 nM, below 10 nM and 47 nM.
Turning to `CC1(C)S[C@H]([C@H](NC(=O)Cc2ccccn2)C(=O)NCc2ccc(Cl)cc2Cl)N[C@H]1C(=O)NCCNC(=O)[C@@H]1N[C@@H]([C@H](NC(=O)Cc2ccccn2)C(=O)NCc2ccc(Cl)cc2Cl)SC1(C)C`, the 50% effective concentration (EC50) came out at 240 nM in data set [1] and 530 nM in the data set with MT4. Further, half-maximal inhibition in data set [2] (IC50) was put at 14 nM.
Take `CC1(C)S[C@H]([C@H](NC(=O)Cc2ccccc2)C(=O)NCC2CCCCC2)N[C@H]1C(=O)NCCNC(=O)[C@@H]1N[C@@H]([C@H](NC(=O)Cc2ccccc2)C(=O)NCC2CCCCC2)SC1(C)C`: the EC50 was 60 nM in data set [1] and 8200 nM in the data set on MT4. The half-inhibitory concentration (IC50) in [2] came to 40 nM.
The like results for `CN(C)C(=O)[C@@H](NC(=O)Cc1ccccc1)[C@@H]1N[C@@H](C(=O)NCCNC(=O)[C@@H]2N[C@@H]([C@H](NC(=O)Cc3ccccc3)C(=O)N(C)C)SC2(C)C)C(C)(C)S1` were, in that order, 1700 nM, 4400 nM and 5.2 nM.
On to `CN(C)c1ccc(CNC(=O)[C@@H](NC(=O)c2ccccc2-c2ccccc2)[C@@H]2N[C@@H](C(=O)NCCNC(=O)[C@@H]3N[C@@H]([C@H](NC(=O)c4ccccc4-c4ccccc4)C(=O)NCc4ccc(N(C)C)cc4)SC3(C)C)C(C)(C)S2)cc1`, for which the EC50 is 30 nM in data set [1] and below 10 nM in the data set on MT4. Besides, in data set [2], it took 0.23 nM to reach half-maximal inhibition (IC50).
